In ChEMBL document CHEMBL4334465, “SAR Studies on Aromatic Acylhydrazone-Based Inhibitors of Fungal Sphingolipid Synthesis as Next-Generation Antifungal Agents” (J Med Chem, 2019):
In brackets after ≈: the same amount, converted by molar mass.

How the values were obtained:
Cryptococcus neoformans [1] = test: Antifungal activity against Cryptococcus neoformans H99 measured after 24 to 72 hrs; assay type: functional; details: var grubii H99
Summary of the method: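 Modified CLSI broth microdilution with inoculum per M27A3. Compounds were serially diluted 32 to 0.03 μg/mL. Media: C. neoformans in HEPES-buffered YNB without amino acids (pH 7.0, 2% glucose); Candida strains in YNB without ammonium sulfate or amino acids plus 1% asparagine (pH 7.0, 2% glucose); A. fumigatus in RPMI (pH 7.0, 2% glucose).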

[2] = Selectivity index, ratio of LD50 for human A549 cells to MIC80 for Cryptococcus neoformans H99; assay type: toxicity; details: read-out: Selectivity Index
Summary of the method: (§1)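 SI = LD₅₀/MIC₈₀. Cytotoxicity: A549 or HepG2 cells (DMEM, 10% FBS, passage 7, 10⁵ cells/well) adhered 14 h, then exposed to 0.03–128 μg/mL for 24 or 48 h at 37°C, 5% CO₂; MTT 4 h, formazan dissolved in DMSO, read at 570 nm. MIC₈₀ against C. neoformans from broth microdilution in HEPES-buffered YNB, pH 7.0.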

Cryptococcus neoformans [3] = test: Fungicidal activity against Cryptococcus neoformans H99 measured after 24 hrs by time-kill assay; assay type: functional, var grubii H99
Summary of the method: (§2)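 Overnight C. neoformans washed in PBS and resuspended in HEPES-buffered YNB, pH 7.4. 2 × 10⁴ cells exposed to a range of drug concentrations in 10 mL with 0.5% DMSO final, at 37°C, 5% CO₂, shaking at 200 rpm. Aliquots sampled over 96 h, diluted and plated on YPD; CFU counted after 48 h at 30°C.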

A549 = test: Cytotoxicity against human A549 cells after 24 to 48 hrs by MTT assay; assay type: functional; details: read-out: LD50 (the source's name)
Summary of the method: (§3)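 A549 and HepG2 kept in DMEM with 10% FBS and 1% pen-strep. At passage 7, seeded at 10⁵ cells/well and allowed to adhere 14 h. Compound added at 0.03–128 μg/mL, untreated wells as controls. Incubation 37°C, 5% CO₂ for 24 or 48 h. MTT (5 mg/mL in PBS) added for 4 h, formazan dissolved in DMSO, OD570.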

HepG2 = test: Cytotoxicity against human HepG2 cells after 24 to 48 hrs by MTT assay; assay type: functional; details: read-out: LD50 (the source's name); summary of the method: as §3
[4] = Selectivity index, ratio of LD50 for human HepG2 cells to MIC80 for Cryptococcus neoformans H99; assay type: toxicity; details: read-out: Selectivity Index; summary of the method: as §1
Cryptococcus neoformans [5] = test: Fungicidal activity against Cryptococcus neoformans H99 measured after 48 hrs by time-kill assay; assay type: functional, var grubii H99; summary of the method: as §2

Compound	MIC80 (Cryptococcus neoformans [1]) [µg/mL]	selectivity ratio [2]	MFC100 (Cryptococcus neoformans [3]) [µg/mL]	CC50 (A549) [µg/mL]	CC50 (HepG2) [µg/mL]	selectivity ratio [4]	MFC100 (Cryptococcus neoformans [5]) [µg/mL]
O=C(N/N=C/c1cc(Br)cc(Br)c1O)c1cc(Br)cc(Br)c1	> 16	–	–	–	–	–	–
C/C(=N\NC(=O)c1ccc(Br)cc1Br)c1cc(Br)cc(Br)c1O	> 16	–	–	–	–	–	–
O=C(N/N=C/c1cc(Cl)ccc1O)c1cc(Br)ccc1Br	0.25 (≈ 0.578 µM)	236	0.25 (≈ 0.578 µM)	59 (≈ 136 µM)	32 (≈ 74 µM)	128	–
O=C(N/N=C/c1cc(Br)cc(Br)c1O)c1ccc(F)cc1	0.12 (≈ 0.288 µM)	267	0.25 (≈ 0.601 µM)	32 (≈ 76.9 µM)	32 (≈ 76.9 µM)	267	–
O=C(N/N=C/c1cc(F)ccc1O)c1cc(Br)ccc1Br	> 16	–	–	–	–	–	–
O=C(N/N=C/c1cc(Br)cc(Br)c1O)c1cccc(OC(F)(F)F)c1	4 (≈ 8.3 µM)	–	–	–	–	–	–
Cc1ccc(O)c(/C=N/NC(=O)c2cc(Br)ccc2Br)c1	1 (≈ 2.43 µM)	32	–	32 (≈ 77.7 µM)	32 (≈ 77.7 µM)	32	0.5 (≈ 1.21 µM)
C/C(=N\NC(=O)c1ccc(Br)cc1Br)c1cc(Br)ccc1O	> 16	–	–	–	–	–	–
O=C(N/N=C/c1cc(Cl)ccc1O)c1ccc(Br)c(Br)c1	0.06 (≈ 0.139 µM)	267	–	16 (≈ 37 µM)	32 (≈ 74 µM)	533	1 (≈ 2.31 µM)
CN(C)c1ccc(C(=O)N/N=C/c2c(O)ccc3ccccc23)cc1	0.5 (≈ 1.5 µM)	64	2 (≈ 6 µM)	32 (≈ 96 µM)	16 (≈ 48 µM)	–	–
O=C(N/N=C/c1cc(Br)cc(Br)c1O)c1cccc(C(=O)N/N=C/c2cc(Br)cc(Br)c2O)c1	> 16	–	–	–	–	–	–
Cc1ccc(O)c(/C=N/NC(=O)c2ccc(Br)cc2Br)c1	1 (≈ 2.43 µM)	32	2 (≈ 4.85 µM)	32 (≈ 77.7 µM)	16 (≈ 38.8 µM)	16	–
CN(C)c1ccc(C(=O)N/N=C/c2cc(Br)ccc2O)cc1	> 16	–	–	–	–	–	–
O=C(N/N=C/c1cc(Br)cc(Br)c1O)c1ccc(OC(F)(F)F)cc1F	0.06 (≈ 0.12 µM)	267	–	16 (≈ 32 µM)	16 (≈ 32 µM)	267	0.5 (≈ 1 µM)
N#Cc1ccc(O)c(/C=N/NC(=O)c2ccc(Br)cc2Br)c1	8 (≈ 18.9 µM)	–	–	–	–	–	–
O=C(c1ccc(Br)cc1)n1ccc(-c2cc(Br)cc(Br)c2O)n1	> 16	–	–	–	–	–	–
C/C(=N\NC(=O)c1cc(Br)ccc1Br)c1cc(Br)cc(Br)c1O	> 16	–	–	–	–	–	–
O=C(N/N=C/c1ccc(Br)cc1O)c1cccc(C(F)(F)F)c1	0.5 (≈ 1.29 µM)	128	–	64 (≈ 165 µM)	16 (≈ 41.3 µM)	32	2 (≈ 5.17 µM)
C/C(=N\NC(=O)c1cc(Br)ccc1Br)c1cc(Br)ccc1O	> 16	–	–	–	–	–	–
O=C(N/N=C/c1cc(Br)cc(Br)c1O)c1ccc(C(F)(F)F)cc1F	0.12 (≈ 0.248 µM)	533	–	64 (≈ 132 µM)	16 (≈ 33.1 µM)	133	0.5 (≈ 1.03 µM)
CC(=O)Nc1ccc(C(=O)N/N=C/c2ccc(Br)cc2O)cc1	> 16	–	–	–	–	–	–
O=C(N/N=C/c1cc(Br)ccc1O)c1cccc(OC(F)F)c1	0.12 (≈ 0.312 µM)	66.6	1 (≈ 2.6 µM)	8 (≈ 20.8 µM)	64 (≈ 166 µM)	533	–

Compound	MIC80 (Cryptococcus neoformans [1]) [µg/mL]	selectivity ratio [2]	MFC100 (Cryptococcus neoformans [3]) [µg/mL]	CC50 (A549) [µg/mL]	CC50 (HepG2) [µg/mL]	selectivity ratio [4]	MFC100 (Cryptococcus neoformans [5]) [µg/mL]
O=C(N/N=C/c1cc(Br)ccc1O)c1cc(Br)ccc1Br	0.25 (≈ 0.524 µM)	64	–	16 (≈ 33.5 µM)	32 (≈ 67.1 µM)	128	1 (≈ 2.1 µM)
Cc1ccccc1-c1nnc(-c2cc(Br)ccc2O)o1	> 16	–	–	–	–	–	–
O=C(N/N=C/c1cc(Br)ccc1O)c1cccc(C(=O)N/N=C/c2cc(Br)ccc2O)c1	> 16	–	–	–	–	–	–
O=C(N/N=C/c1c(O)ccc2ccccc12)c1cc(Br)ccc1Br	0.25 (≈ 0.558 µM)	128	0.25 (≈ 0.558 µM)	32 (≈ 71.4 µM)	16 (≈ 35.7 µM)	64	–
Nc1ccc(C(=O)N/N=C/c2ccc(Br)cc2O)cc1	4 (≈ 12 µM)	–	–	–	–	–	–
O=C(N/N=C/c1ccc(Br)cc1O)c1cccc(Br)c1Br	> 16	–	–	–	–	–	–
O=C(N/N=C/c1cc(Cl)cc(Cl)c1O)c1cc(Br)ccc1Br	0.5 (≈ 1.07 µM)	64	0.25 (≈ 0.535 µM)	32 (≈ 68.5 µM)	32 (≈ 68.5 µM)	64	–
Cc1ccccc1C(=O)N/N=C/c1cc(C(F)(F)F)ccc1O	8 (≈ 24.8 µM)	–	–	–	–	–	–
Cc1ccc(O)c(/C=N/NC(=O)c2cc(Br)cc(Br)c2O)c1	0.25 (≈ 0.584 µM)	16	0.25 (≈ 0.584 µM)	4 (≈ 9.34 µM)	8 (≈ 18.7 µM)	32	–
CN(/N=C/c1cc(Br)cc(Br)c1O)C(=O)c1ccc(Br)cc1	> 16	–	–	–	–	–	–
Cc1ccccc1C(=O)N/N=C/c1cc(C#N)ccc1O	4 (≈ 14.3 µM)	–	–	–	–	–	–
Cc1ccc(O)c(/C=N/NC(=O)c2cc(Br)ccc2O)c1	0.25 (≈ 0.716 µM)	64	0.5 (≈ 1.43 µM)	16 (≈ 45.8 µM)	16 (≈ 45.8 µM)	64	–
O=C(N/N=C/c1cc(OC(F)(F)F)ccc1O)c1ccc(Br)cc1Br	0.25 (≈ 0.519 µM)	128	2 (≈ 4.15 µM)	32 (≈ 66.4 µM)	64 (≈ 133 µM)	256	–
O=C(N/N=C/c1c(O)ccc2ccccc12)c1cccc(Br)c1Br	> 16	–	–	–	–	–	–
O=C(N/N=C/c1ccc(Br)cc1O)c1ccc(OC(F)F)cc1	0.12 (≈ 0.312 µM)	267	1 (≈ 2.6 µM)	32 (≈ 83.1 µM)	32 (≈ 83.1 µM)	267	–
Cc1ccc(O)c(/C=N/NC(=O)c2cc(Br)cc(Br)c2)c1	0.5 (≈ 1.21 µM)	64	1 (≈ 2.43 µM)	32 (≈ 77.7 µM)	16 (≈ 38.8 µM)	32	–
O=C(N/N=C/c1cc(Br)cc(Br)c1O)c1cccc(C(F)(F)F)c1	2 (≈ 4.29 µM)	–	–	–	–	–	–
O=C(N/N=C/c1c(O)ccc2ccccc12)c1cc(Br)cc(Br)c1	0.25 (≈ 0.558 µM)	8	0.5 (≈ 1.12 µM)	2 (≈ 4.46 µM)	4 (≈ 8.93 µM)	16	–
O=C(N/N=C/c1cc(Cl)cc(Cl)c1O)c1cc(Br)cc(Br)c1	0.5 (≈ 1.07 µM)	128	0.5 (≈ 1.07 µM)	64 (≈ 137 µM)	64 (≈ 137 µM)	128	–
O=C(N/N=C/c1cc(Br)cc(Br)c1O)c1ccc(CF)cc1	0.5 (≈ 1.16 µM)	32	0.5 (≈ 1.16 µM)	16 (≈ 37.2 µM)	16 (≈ 37.2 µM)	32	–
Cc1ccc(O)c(/C=N/NC(=O)c2cccc(Br)c2Br)c1	> 16	–	–	–	–	–	–
